Data on 4 compounds can be found in paper PMC2939291 (Experimental parasitology, 2010).

The conditions of data set [1]: standard doses (0.3 mg/kg days 1 and 2, increasing to 0.5 mg/kg) during clinical therapy; ref Atkinson, Jr. and Bennett, 1978; cited from earlier work.
The test system of data set [2] is Leishmania amazonensis infected cells. Nature of the data set: Infection measured by standard Giemsa staining of cells. The class given is cell-based.
Data set [3] concerns egfp transfected Leishmania amazonensis amastigotes in THP-1 cells. Nature of the data set: microbe, parasite or virus in culture. The class given is cell-based.
Data set [4] has as its system egfp transfected Leishmania amazonensis amastigotes in PBMC derived macrophages. Nature of the data set: microbe, parasite or virus in culture. The class given is cell-based.
Data set [5] concerns GFP-transfected Leishmania (Viannia) panamensis amastigotes in U937 cell line. The settings on record: L. (V.) panamensis in U937 cells, GFP flow cytometry; ref Varela et al., 2009; cited from earlier work.
For data set [6], the system named is human PBMC derived macrophages. The class given is cell-based.
A further data set deals with THP-1 cells. In words: Trypan blue dye exclusion cytotoxicity test, THP-1 cells. The class given is cell-based, human. In a few lines:
(§1)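 Macrophages prepared before testing: THP-1 cells were grown in RPMI 1640 with 10% heat-inactivated FBS at 37°C and 5% CO2, then stimulated with 20 nM PMA. PBMC-derived cells were stimulated with autologous platelet-poor serum. After test compound exposure, clear (viable) and blue cells were counted on a hemocytometer to give percent viability. CC50 came from a variable-slope sigmoidal fit normalised to untreated cells. Assays were run in duplicate.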

In data set [7] the test system is human PBMC derived macrophages. In words: Trypan blue dye exclusion cytotoxicity test, human PBMC derived macrophages. The class given is cell-based. Put shortly: as §1

≈ marks a conversion by molar mass, not a printed value. Where two headings read alike, the source gives them in different places.

On to `C[C@@H]1[C@H](O)[C@@H](C)/C=C/C=C/C=C/C=C/C=C/C=C/C=C/[C@H](O[C@@H]2O[C@H](C)[C@@H](O)[C@H](N)[C@@H]2O)C[C@@H]2O[C@](O)(C[C@@H](O)C[C@@H](O)[C@H](O)CC[C@@H](O)C[C@@H](O)CC(=O)O[C@H]1C)C[C@H](O)[C@H]2C(=O)O` [Amphotericin B, amphotericin B], for which the serum level entry in data set [1] is “above 0.2 μg/ml”. For the same compound, the 50% effective concentration (EC50) (in general, the concentration at which the effect is half-maximal) is 0.074 µg/mL (≈ 0.0801 µM) in data set [2]; 0.1445 ± 0.0005 µg/mL (≈ 0.156 µM) in data set [3] (Leishmania amazonensis, THP-1); 0.179 ± 0.035 µg/mL (≈ 0.194 µM) in data set [4] (Leishmania amazonensis, in Homo sapiens); 0.078 µg/mL (≈ 0.0844 µM) in data set [5]. Also, the “Selective Index (SI)” value in data set [3] (THP-1 cells, ratio of EC50 and CC50) was 105.2; in data set [4] (human PBMC derived macrophages, ratio of EC50 and CC50) it was 355.9; in data set [4] (human PBMC derived macrophages, ratio of EC50 and CC50, listed as amphotericin B) it was 356.
Take `CCCCCCCCCCCCCCCCOP(=O)([O-])OCC[N+](C)(C)C` [Miltefosine, miltefosine]: the “toxicity against the macrophages” value in data set [6] is given as “significant toxicity”. The “Selective Index (SI)” value in data set [3] is 1.51; in data set [4], 6.13.
For `O.O.O.O.O.O.O.O.O.O=C([O-])[C@@H]1[O][Sb](=[O])([O][Sb]2(=[O])[O][C@H]([C@H](O)CO)[C@H](O)[C@H](C(=O)[O-])[O]2)[O][C@H]([C@H](O)CO)[C@@H]1O.[Na+].[Na+].[Na+]` (stereo partly drawn) [Sodium stibogluconate, sodium stibogluconate], the CC50 – broadly, the concentration giving 50% cytotoxicity – in the data set with THP-1 cells amounted to 4600 ± 1100 µg/mL; in data set [7] it was 6300 ± 2800 µg/mL. In data set [4] (human PBMC derived macrophages, GFP fluorescence), this compound displayed a concentration for a half-maximal effect (EC50) of 194.8 ± 36.4 µg/mL.
In the case of meglumine antimoniate, the EC50 in data set [5] is 20 µg/mL.
